In experiment [1] the test system is Escherichia coli. Put plainly: Antibacterial activity against Escherichia coli KCTC 1924 after 18 hrs by microdilution method. The experiment is classed as functional. The note with it: KCTC 1924, 18 h. Put shortly:
(§1)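 Broth microdilution assay. The minimum restrictive concentration (MRC) was taken as the lowest concentration that reduced growth by at least 50%.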

Experiment [2] deals with Staphylococcus aureus. As to the kind of experiment: Antibacterial activity against Staphylococcus aureus RN4220 after 18 hrs by microdilution method. The format is functional. In short, it runs like this: as §1
The test system of experiment [3] is Bacillus subtilis. As to the kind of experiment: Antibacterial activity against Bacillus subtilis KCTC 1021 after 18 hrs by microdilution method. The experiment is classed as functional. In short, it runs like this:
as §1

Experiment [4] has as its target T1, Peptide deformylase (Staphylococcus aureus subsp. aureus Mu50, UniProt P68825).
T1 sequence (P68825 whole entry): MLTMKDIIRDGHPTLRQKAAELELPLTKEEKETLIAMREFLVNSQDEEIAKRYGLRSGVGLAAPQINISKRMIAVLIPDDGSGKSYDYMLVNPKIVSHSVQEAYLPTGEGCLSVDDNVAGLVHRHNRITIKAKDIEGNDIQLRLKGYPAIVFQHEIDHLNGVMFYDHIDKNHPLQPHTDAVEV
Put plainly: Inhibition of Staphylococcus aureus peptide deformylase.

Each structure is given as a SMILES string. ≈ marks a conversion by molar mass, not a printed value.

Turning to `C[C@@H]1CCC/C=C/CCC(=O)C[C@@H](O)C/C=C\C=C\[C@@H](O[C@H]2O[C@@H](CO)[C@H](O)[C@@H](O)[C@@H]2O)C/C=C/C=C\C(=O)O1` [MACROLACTIN O], in experiment [1], the MIC was 100 µg/mL (≈ 177 µM). The MRC in experiment [2] and in experiment [3] was 100 µg/mL in each case. Moreover, half-maximal inhibition in experiment [4] (IC50) required 53.5 µM.
As for `C[C@@H]1CCC/C=C\C=C\[C@H](O)C[C@@H](O)C/C=C\C=C\[C@@H](O[C@H]2O[C@@H](CO)[C@H](O)[C@@H](O)[C@@H]2O)C/C=C/C=C\C(=O)O1` [MACROLACTIN Q], the lowest concentration to inhibit growth in experiment [1] (MIC) was 100 µg/mL (≈ 177 µM). Besides, the MRC in experiment [2] and in experiment [3] was 100 µg/mL throughout. Further, the IC50 in experiment [4] came out at 12.1 µM.
In experiment [1], `C[C@@H]1CCC/C=C/C=C/[C@H](O)C[C@@H](O)C/C=C/C=C/[C@@H](O[C@H]2O[C@@H](CO)[C@H](O)[C@@H](O)[C@@H]2O)C/C=C/C=C\C(=O)O1` [MACROLACTIN R] had an MIC of 100 µg/mL (≈ 177 µM). The MRC in experiment [2] and in experiment [3] was 100 µg/mL throughout. This molecule also yielded a half-maximal inhibitory concentration (IC50) in experiment [4] of 61.5 µM.
In experiment [1], `CC[C@@H]1CCC/C=C/C=C/[C@H](O)C[C@@H](O)C/C=C\C=C\[C@@H](O[C@H]2O[C@@H](CO)[C@H](O)[C@@H](O)[C@@H]2O)C/C=C/C=C\C(=O)O1` [MACROLACTINN P] returned an MIC of 100 µg/mL (≈ 173 µM). The MRC in experiment [2] and in experiment [3] was 100 µg/mL throughout. Moreover, it took 57.7 µM to reach half-maximal inhibition in experiment [4] (IC50).
